Results reported in ChEMBL document CHEMBL4033654, “Ortho group activation of a bromopyrrole ester in Suzuki-Miyaura cross-coupling reactions: Application to the synthesis of new microtubule depolymerizing agents with potent cytotoxic activities” (Bioorg Med Chem, 2017).
Activity calls are given as the source filed them. The rule behind the calls is not given here.

Assays:
[1] = Induction of tubulin depolymerization in rat A-10 cells after 18 hrs by indirect immunofluorescence method; type: cell-based
How it was run: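 A-10 cells exposed to a wide range of concentrations. Microtubules stained by indirect immunofluorescence, with nuclei counterstained. The percentage of depolymerized cellular microtubules is estimated visually. EC50, the concentration giving 50% loss of cellular microtubules, is found by linear regression.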

SK-OV-3 = assay: Antiproliferative activity against human SKOV3 cells after 48 hrs by SRB assay; type: functional, cell-based; conditions: SK-OV-3, 48 h
How it was run: (§1)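 Cell growth measured by sulforhodamine B assay across a concentration range. IC50 is taken from the dose-response curves, as mean ± SD of at least 3 independent experiments, each run in triplicate. HeLa WT-βIII cells express βIII tubulin. SK-OV-3 MDR-1-M6/6 cells are the P-glycoprotein-expressing isogenic partner of parental SK-OV-3.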

HeLa [2] = assay: Resistance index, ratio of IC50 for human HeLa cells expressing wild type beta3 tubulin to IC50 for human HeLa cells; type: functional
How it was run: (§2)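 Relative resistance is the SRB IC50 in the expressing line divided by the IC50 in the isogenic parental line. The pairs are HeLa WT-βIII over HeLa (βIII tubulin) and SK-OV-3 MDR-1-M6/6 over SK-OV-3 (P-glycoprotein).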

[3] = Antiproliferative activity against human SKOV3-MDR1-M6/6 cells after 48 hrs by SRB assay; type: functional, cell-based; conditions: SKOV3-MDR1-M6/6, 48 h; how it was run: as §1
[4] = Resistance index, ratio of IC50 for human SKOV3-MDR1-M6/6 cells to IC50 for human SKOV3 cells; type: functional; how it was run: as §2
HeLa [5] = assay: Antiproliferative activity against human HeLa cells after 48 hrs by SRB assay; type: functional, cell-based; how it was run: as §1
MDA-MB-435 [6] = assay: Antitumor activity against human MDA-MB-435 cells xenografted in athymic nude mouse assessed as tumor growth inhibition at 75 mg/kg, ip administered daily for 9 days measured on day 14; type: functional, organism-based
How it was run: (§3)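 Six-week-old female athymic nude mice implanted bilaterally with MDA-MB-435 cells. Dosing starts when tumors average 200 mm3. Drug given at 75 mg/kg/dose i.p. daily on days 0–8, solubilized in 2:1 Tween80:DMSO and diluted into PBS. Mice weighed twice weekly. On day 14, tumors excised and weighed and compared with control by unpaired two-tailed Student's t-test. Tumor volumes analysed by 2-way ANOVA with Dunnett's test.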

HeLa [7] = assay: Antiproliferative activity against human HeLa cells expressing wild type beta3 tubulin after 48 hrs by SRB assay; type: functional, cell-based; how it was run: as §1
Mus musculus [8] = assay: Toxicity in athymic nude mouse xenografted with human MDA-MB-435 cells assessed as overt toxicity at 75 mg/kg, ip administered daily for 9 days measured on day 14; type: organism-based; conditions: in vivo, 216 h; how it was run: as §3
MDA-MB-435 [9] = assay: Antitumor activity against human MDA-MB-435 cells xenografted in athymic nude mouse assessed as reduction in mean tumor mass at 75 mg/kg, ip administered daily for 9 days measured on day 14; type: functional, organism-based; how it was run: as §3
MDA-MB-435 [10] = assay: Antiproliferative activity against human MDA-MB-435 cells after 48 hrs by SRB assay; type: functional, cell-based; conditions: MDA-MB-435, 48 h; how it was run: as §1
Mus musculus [11] = assay: Toxicity in athymic nude mouse xenografted with human MDA-MB-435 cells assessed as body weight loss at 20 mg/kg, ip administered on day 2, 4, 6, 8 and 11 measured on day 14; type: organism-based; conditions: in vivo
How it was run: (§4)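 Female athymic nude mice, six weeks old, bearing bilateral MDA-MB-435 xenografts averaging 200 mm3 at the start of treatment. […] Body weight recorded twice weekly through day 14. Tumor volumes analysed by 2-way ANOVA with Dunnett's post-hoc test.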

MDA-MB-435 [12] = assay: Antitumor activity against human MDA-MB-435 cells xenografted in athymic nude mouse assessed as tumor growth inhibition at 20 mg/kg, ip administered on day 2,4,6,8, and 11 measured on day 14; type: functional, organism-based; how it was run: as §4

SMILES	EC50 [1]	IC50 (SK-OV-3)	IC50 (HeLa [5])	IC50 (HeLa [7])	IC50 (MDA-MB-435 [10])	Ratio IC50 (HeLa [2])	IC50 [3]	Ratio IC50 [4]	TGI (MDA-MB-435 [6])	Activity (Mus musculus [8])	Activity (MDA-MB-435 [9])	Activity (Mus musculus [11])	TGI (MDA-MB-435 [12])
CCOC(=O)c1[nH]c(/C=N\O)c(-c2ccc(OC)c(OC)c2OC)c1Br	108 nM	33.7 nM	29.4 nM	31.3 nM	25.3 nM	1.1	49.6 nM	1.5	–	–	–	–	–
CCOC(=O)c1[nH]c(Cl)c(-c2ccc(OC)c(OC)c2OC)c1Cl	1000 nM	210 nM	131 nM	140 nM	116 nM	1.1	140 nM	0.67	–	–	–	–	–
CCOC(=O)c1[nH]c(/C=N/O)c(-c2ccc(OC)c(OC)c2OC)c1Br	56 nM	23.1 nM	18 nM	25 nM	14 nM	1.4	41.6 nM	1.8	–	–	–	–	–
CCOC(=O)c1[nH]c(Br)c(-c2ccc(OC)c(OC)c2OC)c1Br	37 nM	15.2 nM	12.9 nM	15.7 nM	10.4 nM	1.2	10.6 nM	0.7	–	–	–	–	–

Continued by falling IC50 (HeLa [5]), values first:

EC50 [1]	IC50 (SK-OV-3)	IC50 (HeLa [5])	IC50 (HeLa [7])	IC50 (MDA-MB-435 [10])	SMILES	Ratio IC50 (HeLa [2])	IC50 [3]	Ratio IC50 [4]	TGI (MDA-MB-435 [6])	Activity (Mus musculus [8])	Activity (MDA-MB-435 [9])	Activity (Mus musculus [11])	TGI (MDA-MB-435 [12])
88 nM	26.2 nM	20.6 nM	26.1 nM	19.6 nM	CCOC(=O)c1[nH]c(C#N)c(-c2ccc(OC)c(OC)c2OC)c1Br	1.3	42.2 nM	1.6	–	–	–	–	–
9.2 nM	5.3 nM	5 nM	4.1 nM	2.7 nM	CCOC(=O)c1[nH]c(C=NO)c(-c2ccc(OC)c(OC)c2OC)c1Br (mixture of isomers)	0.9	6.6 nM	1.2	Active	Non-Toxic	Active	–	–
–	–	1.5 nM	21.1 nM	2 nM	CC(=O)O[C@H]1C(=O)[C@@]2(C)[C@H]([C@H](OC(=O)c3ccccc3)[C@]3(O)C[C@H](OC(=O)[C@H](O)[C@@H](NC(=O)c4ccccc4)c4ccccc4)C(C)=C1C3(C)C)[C@]1(OC(C)=O)CO[C@@H]1C[C@@H]2O [PACLITAXEL]	–	2330 nM	–	–	–	–	2.5%	Active
